According to ChEMBL document CHEMBL2424574, “Structure-activity relationships and pharmacophore model of a noncompetitive pyrazoline containing class of GluN2C/GluN2D selective antagonists” (J Med Chem, 2013):

How the values were obtained:
[1] = target: Glutamate receptor ionotropic, NMDA 2B (Rattus norvegicus) (UniProt Q00960); experiment: Negative allosteric modulation of recombinant rat GluN2B receptor expressed in Xenopus laevis oocytes at 100 uM by two-electrode voltage clamp method; format: cell-based; details: Oocyte
How it was run: (§1)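 Two-electrode voltage clamp of Xenopus oocytes expressing rat GluN1 with GluN2A, 2B, 2C or 2D. Holding potential −40 mV in recording solution (mM: 90 NaCl, 1 KCl, 0.5 BaCl2, 0.005 EDTA, 10 HEPES, pH 7.4, 23 °C). Compounds diluted from 20 mM DMSO stocks to 0.05–0.1% final DMSO. IC50 from a Hill fit to the averaged composite concentration–response curve, 5–24 oocytes from 2–4 frogs.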

[2] = target: Glutamate receptor ionotropic, NMDA 2D (Rattus norvegicus, UniProt P35439+Q62645); experiment: Negative allosteric modulation of recombinant rat GluN2D receptor expressed in Xenopus laevis oocytes by two-electrode voltage clamp method; format: cell-based, Oocyte; how it was run: as §1
Sequence of Glutamate receptor ionotropic, NMDA 2D (Rattus norvegicus, UniProt P35439+Q62645) (Q62645 whole entry, one chain of several): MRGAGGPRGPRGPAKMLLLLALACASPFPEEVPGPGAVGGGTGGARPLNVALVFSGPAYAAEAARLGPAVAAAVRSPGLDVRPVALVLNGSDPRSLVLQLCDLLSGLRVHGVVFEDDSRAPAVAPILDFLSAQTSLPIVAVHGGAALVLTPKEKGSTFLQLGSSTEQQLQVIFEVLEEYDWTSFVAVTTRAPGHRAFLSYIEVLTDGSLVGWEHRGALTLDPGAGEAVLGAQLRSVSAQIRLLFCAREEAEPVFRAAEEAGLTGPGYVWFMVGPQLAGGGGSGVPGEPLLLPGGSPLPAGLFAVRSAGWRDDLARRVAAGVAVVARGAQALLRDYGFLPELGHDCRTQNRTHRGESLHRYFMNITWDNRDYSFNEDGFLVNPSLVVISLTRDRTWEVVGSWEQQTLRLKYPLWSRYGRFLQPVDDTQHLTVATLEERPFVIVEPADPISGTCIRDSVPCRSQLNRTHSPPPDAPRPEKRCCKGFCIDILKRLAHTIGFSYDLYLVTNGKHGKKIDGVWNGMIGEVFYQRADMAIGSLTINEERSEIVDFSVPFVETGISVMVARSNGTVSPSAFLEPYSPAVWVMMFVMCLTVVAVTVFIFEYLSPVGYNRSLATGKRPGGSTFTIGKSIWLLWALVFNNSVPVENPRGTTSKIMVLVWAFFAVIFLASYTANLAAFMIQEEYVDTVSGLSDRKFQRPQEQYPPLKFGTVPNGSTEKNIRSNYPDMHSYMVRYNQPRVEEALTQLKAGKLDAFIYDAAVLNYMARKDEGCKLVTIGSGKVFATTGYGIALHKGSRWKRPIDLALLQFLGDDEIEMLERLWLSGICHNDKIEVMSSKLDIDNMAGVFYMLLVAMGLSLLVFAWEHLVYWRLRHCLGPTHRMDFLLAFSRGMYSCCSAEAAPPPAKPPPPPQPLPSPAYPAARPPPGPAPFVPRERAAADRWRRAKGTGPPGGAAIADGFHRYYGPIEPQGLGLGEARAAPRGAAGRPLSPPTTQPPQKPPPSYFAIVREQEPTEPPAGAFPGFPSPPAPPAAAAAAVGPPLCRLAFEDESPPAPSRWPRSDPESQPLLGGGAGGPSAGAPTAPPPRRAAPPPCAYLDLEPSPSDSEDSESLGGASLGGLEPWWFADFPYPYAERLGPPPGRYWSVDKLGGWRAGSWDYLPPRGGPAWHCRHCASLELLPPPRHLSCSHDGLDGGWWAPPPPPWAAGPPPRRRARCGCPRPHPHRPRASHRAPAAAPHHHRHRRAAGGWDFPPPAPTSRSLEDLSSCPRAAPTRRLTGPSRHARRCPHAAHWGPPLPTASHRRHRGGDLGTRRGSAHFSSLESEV

[3] = target: Glutamate receptor ionotropic, NMDA 2C (Rattus norvegicus, UniProt P35439+Q00961); experiment: Negative allosteric modulation of recombinant rat GluN2C receptor expressed in Xenopus laevis oocytes by two-electrode voltage clamp method; format: cell-based, Oocyte; how it was run: as §1
Sequence of Glutamate receptor ionotropic, NMDA 2C (Q00961 whole entry, one chain of several): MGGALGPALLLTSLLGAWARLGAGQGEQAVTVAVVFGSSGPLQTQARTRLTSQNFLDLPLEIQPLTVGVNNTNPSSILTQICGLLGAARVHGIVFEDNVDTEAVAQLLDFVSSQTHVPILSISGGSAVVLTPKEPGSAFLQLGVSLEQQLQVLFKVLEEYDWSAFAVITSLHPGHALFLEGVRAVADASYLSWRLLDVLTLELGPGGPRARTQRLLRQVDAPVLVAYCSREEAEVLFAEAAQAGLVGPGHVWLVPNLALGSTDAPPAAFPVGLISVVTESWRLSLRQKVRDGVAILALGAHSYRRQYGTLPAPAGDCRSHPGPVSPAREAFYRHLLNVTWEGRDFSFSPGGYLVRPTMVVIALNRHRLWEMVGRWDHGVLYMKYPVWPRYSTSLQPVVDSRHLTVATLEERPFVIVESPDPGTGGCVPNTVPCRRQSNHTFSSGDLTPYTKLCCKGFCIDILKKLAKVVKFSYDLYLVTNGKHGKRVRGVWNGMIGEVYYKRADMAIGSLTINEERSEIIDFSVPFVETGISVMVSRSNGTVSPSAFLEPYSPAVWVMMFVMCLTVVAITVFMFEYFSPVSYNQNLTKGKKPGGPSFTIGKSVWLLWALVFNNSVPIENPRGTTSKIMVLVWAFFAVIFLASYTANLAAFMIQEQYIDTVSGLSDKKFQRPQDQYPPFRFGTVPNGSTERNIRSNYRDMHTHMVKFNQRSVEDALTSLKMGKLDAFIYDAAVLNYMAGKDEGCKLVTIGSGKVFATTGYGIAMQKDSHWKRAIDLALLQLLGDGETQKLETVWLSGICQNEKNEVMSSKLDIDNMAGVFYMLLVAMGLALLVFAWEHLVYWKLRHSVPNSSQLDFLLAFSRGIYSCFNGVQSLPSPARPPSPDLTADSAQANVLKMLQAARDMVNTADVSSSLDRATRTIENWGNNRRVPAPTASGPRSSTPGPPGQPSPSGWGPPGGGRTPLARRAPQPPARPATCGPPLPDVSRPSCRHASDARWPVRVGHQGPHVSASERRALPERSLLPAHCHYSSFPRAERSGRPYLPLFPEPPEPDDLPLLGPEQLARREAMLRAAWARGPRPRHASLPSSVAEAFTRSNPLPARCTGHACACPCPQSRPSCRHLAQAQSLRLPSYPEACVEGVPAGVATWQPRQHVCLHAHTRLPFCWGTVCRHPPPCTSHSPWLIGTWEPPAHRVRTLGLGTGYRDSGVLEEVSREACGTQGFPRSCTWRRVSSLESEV

[4] = target: Glutamate receptor ionotropic, NMDA 2A (Rattus norvegicus) (UniProt Q00959); experiment: Negative allosteric modulation of recombinant rat GluN2A receptor expressed in Xenopus laevis oocytes at 100 uM by two-electrode voltage clamp method; format: cell-based; details: Oocyte; how it was run: as §1
[5] = target: Glutamate receptor ionotropic, NMDA 2D (Homo sapiens, UniProt O15399+Q05586); experiment: Inhibition of NMDA GluN2D receptor (unknown origin)
Homo sapiens = species: Homo sapiens; experiment: Selectivity ratio of IC50 for NMDA GluN2B receptor (unknown origin) to IC50 for NMDA GluN2D receptor (unknown origin)
[6] = target: Glutamate receptor ionotropic, NMDA 2C (Rattus norvegicus) (UniProt Q00961); experiment: Negative allosteric modulation of recombinant rat GluN2C receptor expressed in Xenopus laevis oocytes at 100 uM by two-electrode voltage clamp method; format: cell-based; details: Oocyte; how it was run: as §1
Sequence of Glutamate receptor ionotropic, NMDA 2C (Rattus norvegicus) (Q00961 20-1237 limits assumed): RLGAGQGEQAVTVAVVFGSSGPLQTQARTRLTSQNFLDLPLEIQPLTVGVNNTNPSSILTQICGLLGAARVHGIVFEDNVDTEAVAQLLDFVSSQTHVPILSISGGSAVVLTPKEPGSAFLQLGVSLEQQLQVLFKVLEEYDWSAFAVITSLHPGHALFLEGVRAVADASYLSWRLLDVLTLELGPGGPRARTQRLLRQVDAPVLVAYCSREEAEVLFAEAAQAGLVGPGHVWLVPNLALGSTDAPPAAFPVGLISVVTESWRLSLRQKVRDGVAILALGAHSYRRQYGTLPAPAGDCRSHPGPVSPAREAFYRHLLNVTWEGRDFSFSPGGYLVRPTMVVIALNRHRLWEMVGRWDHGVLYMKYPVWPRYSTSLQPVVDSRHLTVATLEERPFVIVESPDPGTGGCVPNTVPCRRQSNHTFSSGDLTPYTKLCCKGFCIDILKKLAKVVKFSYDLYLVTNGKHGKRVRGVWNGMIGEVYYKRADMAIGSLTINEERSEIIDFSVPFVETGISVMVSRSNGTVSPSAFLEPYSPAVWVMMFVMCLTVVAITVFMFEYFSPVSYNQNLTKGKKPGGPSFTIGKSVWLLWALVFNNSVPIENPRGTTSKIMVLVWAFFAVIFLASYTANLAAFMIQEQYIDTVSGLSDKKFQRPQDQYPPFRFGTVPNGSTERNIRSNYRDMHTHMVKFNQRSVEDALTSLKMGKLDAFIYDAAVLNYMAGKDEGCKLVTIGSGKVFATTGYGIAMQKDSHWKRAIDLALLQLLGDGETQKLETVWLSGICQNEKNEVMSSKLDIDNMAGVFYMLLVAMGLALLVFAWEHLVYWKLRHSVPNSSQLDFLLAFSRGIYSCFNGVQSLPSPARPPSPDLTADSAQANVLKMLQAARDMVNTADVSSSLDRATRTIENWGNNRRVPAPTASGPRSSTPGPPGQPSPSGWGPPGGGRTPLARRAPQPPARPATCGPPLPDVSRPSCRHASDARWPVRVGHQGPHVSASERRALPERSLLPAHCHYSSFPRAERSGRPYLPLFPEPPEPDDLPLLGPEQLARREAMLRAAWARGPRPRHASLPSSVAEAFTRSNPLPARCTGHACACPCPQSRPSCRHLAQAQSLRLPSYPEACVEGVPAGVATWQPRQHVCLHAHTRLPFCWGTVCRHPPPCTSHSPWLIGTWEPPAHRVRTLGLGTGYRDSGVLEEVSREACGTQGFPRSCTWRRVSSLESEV

[7] = target: Glutamate receptor ionotropic, NMDA 2D (Rattus norvegicus) (UniProt Q62645); experiment: Negative allosteric modulation of recombinant rat GluN2D receptor expressed in Xenopus laevis oocytes at 100 uM by two-electrode voltage clamp method; format: cell-based; details: Oocyte; how it was run: as §1
Sequence of Glutamate receptor ionotropic, NMDA 2D (Rattus norvegicus) (Q62645 whole entry): as the sequence (Q62645 whole entry, one chain of several) above

Liver microsomes [8] = experiment: Metabolic stability in human liver microsomes assessed as compound remaining at 1 uM after 30 mins by LC-MS/MS analysis; format: ADME, Microsome; details: 0.5 h
How it was run: (§2)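 Human liver microsomes 0.5 mg/mL in 100 mM potassium phosphate pH 7.4 with 5 mM MgCl2 and 1 μM test compound. Preincubated 3 min at 37 °C, then started with 1 mM NADPH, with a testosterone control in parallel. Sampled at 0, 10, 20, 30 and 60 min and quenched in cold acetonitrile/water with formic acid and internal standard. Percent remaining by LC-MS/MS (MRM) versus time 0. t1/2 = 0.693/k from the ln-remaining slope; CLint = k/protein concentration.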

Liver microsomes [9] = experiment: Half life in human liver microsomes at 1 uM; format: ADME, Microsome; how it was run: as §2
Liver microsomes [10] = experiment: Intrinsic clearance in human liver microsomes measured per mg of protein at 1 uM by LC-MS/MS analysis; format: ADME, Microsome; how it was run: as §2
Liver microsomes [11] = experiment: Metabolic stability in human liver microsomes assessed as compound remaining at 1 uM after 10 mins by LC-MS/MS analysis; format: ADME, Microsome; how it was run: as §2
MDCK [12] = experiment: Apparent permeability across basolateral to apical side in dog MDCK cells expressing MDR1 at 5 uM after 120 mins by LC-MS/MS analysis; format: ADME, cell-based, Canis lupus familiaris; details: 2 h
How it was run: (§3)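 MDR1-MDCK monolayers grown to confluence on collagen-coated polycarbonate membranes. Assay buffer was HBSS with 10 mM HEPES and 15 mM glucose, pH 7.4, and the receiver side also held 1% BSA. Monolayers were dosed apically (A-to-B) or basolaterally (B-to-A) at 5 μM, 37 °C, 5% CO2. Donor and receiver were sampled at 120 min, in duplicate, by LC-MS/MS (ESI). Papp and percent recovery were calculated from receiver/donor concentrations.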

Liver microsomes [13] = experiment: Metabolic stability in human liver microsomes assessed as compound remaining at 1 uM after 20 mins by LC-MS/MS analysis; format: ADME, Microsome; how it was run: as §2
MDCK [14] = experiment: Apparent permeability across apical to basolateral side in dog MDCK cells expressing MDR1 at 5 uM after 120 mins by LC-MS/MS analysis; format: ADME, cell-based, Canis lupus familiaris; details: 2 h; how it was run: as §3
MDCK [15] = experiment: Permeability across basolateral to apical side in dog MDCK cells expressing MDR1 assessed as compound recovery at 5 uM after 120 mins by LC-MS/MS analysis; format: ADME, cell-based, Canis lupus familiaris; details: 2 h; how it was run: as §3
MDCK [16] = experiment: Permeability across apical to basolateral side in dog MDCK cells expressing MDR1 assessed as compound recovery at 5 uM after 120 mins by LC-MS/MS analysis; format: ADME, cell-based, Canis lupus familiaris; details: 2 h; how it was run: as §3
Liver microsomes [17] = experiment: Metabolic stability in human liver microsomes assessed as compound remaining at 1 uM after 60 mins by LC-MS/MS analysis; format: ADME, Microsome; details: 1 h; how it was run: as §2
[18] = target: Glutamate receptor ionotropic, NMDA 2B (Rattus norvegicus, UniProt P35439+Q00960); experiment: Negative allosteric modulation of recombinant rat GluN2B receptor expressed in Xenopus laevis oocytes by two-electrode voltage clamp method; format: cell-based, Oocyte; how it was run: as §1
Rattus norvegicus [19] = species: Rattus norvegicus; experiment: Selectivity ratio of IC50 for recombinant rat GluN2B receptor to IC50 for recombinant rat GluN2D receptor
How it was run: (§4)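 Rat GluN1 co-expressed with GluN2A, GluN2B or GluN2D in Xenopus oocytes. Two-electrode voltage clamp at −40 mV in 90 NaCl, 1 KCl, 0.5 BaCl2, 0.005 EDTA, 10 HEPES (mM), pH 7.4, 23 °C; final DMSO 0.1–0.05%. IC50s came from Hill fits to averaged composite concentration-response curves (5–24 oocytes, 2–4 frogs). Ratio is GluN2A or GluN2B IC50 over GluN2D IC50.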

Rattus norvegicus [20] = species: Rattus norvegicus; experiment: Selectivity ratio of IC50 for recombinant rat GluN2A receptor to IC50 for recombinant rat GluN2D receptor; how it was run: as §4
[21] = target: Glutamate receptor ionotropic, NMDA 2A (Rattus norvegicus, UniProt P35439+Q00959); experiment: Negative allosteric modulation of recombinant rat GluN2A receptor expressed in Xenopus laevis oocytes by two-electrode voltage clamp method; format: cell-based, Oocyte; how it was run: as §1

Compound	inhibition [1]	IC50 [2]	IC50 [3]	inhibition [4]	also measured
O=C(O)/C=C/C(=O)N1N=C(c2c(-c3ccccc3)c3cc(Cl)ccc3[nH]c2=O)CC1c1ccc(Br)cc1 (configuration not stated)	< 30%	1.4 µM	2.1 µM	< 30%	
O=C(O)CCC(=O)N1N=C(c2c(-c3ccccc3)c3cc(Cl)ccc3[nH]c2=O)CC1c1ccc(Br)cc1 (configuration not stated)		3.1 µM	3.6 µM	< 30%	
COC(=O)c1ccc(C2CC(c3c(-c4ccccc4)c4cc(Cl)ccc4[nH]c3=O)=NN2C(=O)CCC(=O)O)cc1 (configuration not stated)	< 30%		93 µM	< 30%	
Cc1ccc2[nH]c(=O)c(C3=NN(C(=O)CCC(=O)O)C(c4ccc(Br)cc4)C3)c(-c3ccccc3)c2c1 (configuration not stated)					IC50 [5]: 2700 nM; Ratio IC50 (Homo sapiens): 41
COC(=O)CCCN1N=C(c2c(-c3ccc(Cl)cc3)c3ccccc3[nH]c2=O)CC1c1ccc(Cl)cc1 (configuration not stated)	< 30%			< 30%	inhibition [6]: < 30%; inhibition [7]: < 30%
O=C(O)CCC(=O)N1N=C(c2c(O)nc3ccc(Cl)cc3c2-c2ccccc2)CC1c1ccccc1 (configuration not stated)	< 30%			< 30%	
COC(=O)/C=C/C(=O)N1N=C(c2c(-c3ccc(Br)cc3)c3ccccc3[nH]c2=O)CC1c1ccc(Cl)cc1 (configuration not stated)	< 30%	95 µM	59 µM	< 30%	
N#Cc1ccc(-c2c(C3=NN(C(=O)CCC(=O)O)C(c4ccc(Cl)cc4)C3)c(=O)[nH]c3ccccc23)cc1 (configuration not stated)	< 30%	7 µM	12 µM		Ratio IC50 (Rattus norvegicus [20]): 22; IC50 [21]: 156 µM
O=C(O)CCC(=O)N1N=C(c2c(-c3ccccc3)c3cc(Cl)ccc3[nH]c2=O)CC1c1ccc(C(=O)O)cc1 (configuration not stated)	< 30%			< 30%	inhibition [6]: < 30%; inhibition [7]: < 30%

The next lines start with results.

inhibition [1]	IC50 [2]	IC50 [3]	inhibition [4]	Compound	also measured
< 30%	19 µM	39 µM	< 30%	CN(C)c1ccc(C2CC(c3c(-c4ccccc4)c4cc(Cl)ccc4[nH]c3=O)=NN2C(=O)CCC(=O)O)cc1 (configuration not stated)	
< 30%	4.5 µM	5.5 µM	< 30%	O=C(O)CCC(=O)N1N=C(c2c(-c3ccccc3)c3cc(Cl)ccc3[nH]c2=O)CC1c1ccc(Cl)cc1 (configuration not stated)	
< 30%			< 30%	O=C(CCCF)N1N=C(c2c(-c3ccc(Cl)cc3)c3ccccc3[nH]c2=O)CC1c1ccc(Cl)cc1 (configuration not stated)	Stability (Liver microsomes [8]): 49%; inhibition [6]: < 30%; t1/2 (Liver microsomes [9]): 35 min; CLint (Liver microsomes [10]): 0.04 mL/min/mg; inhibition [7]: < 30%; Stability (Liver microsomes [11]): 67%; Papp (MDCK [12]): 9.52 ×10⁻⁶ cm/s; Stability (Liver microsomes [13]): 49%; Papp (MDCK [14]): 3.88 ×10⁻⁶ cm/s; Drug recovery (MDCK [15]): 67%; Drug recovery (MDCK [16]): 43%; Stability (Liver microsomes [17]): 39%
	23 µM	23 µM	< 30%	O=C(O)CCC(=O)N1N=C(c2c(-c3ccccc3)c3cc(Cl)ccc3[nH]c2=O)CC1c1ccc2c(c1)OCO2 (configuration not stated)	IC50 [18]: 90 µM; Ratio IC50 (Rattus norvegicus [19]): 4
< 30%	13 µM	19 µM	< 30%	N#Cc1cccc(-c2c(C3=NN(C(=O)CCC(=O)O)C(c4ccc(Cl)cc4)C3)c(=O)[nH]c3ccccc23)c1 (configuration not stated)	
	0.53 µM	0.91 µM		O=C(O)CCC(=O)N1N=C(c2c(-c3ccc(Cl)c(F)c3)c3ccccc3[nH]c2=O)CC1c1ccc(Cl)cc1 (configuration not stated)	IC50 [18]: 28 µM; Ratio IC50 (Rattus norvegicus [20]): 23; Ratio IC50 (Rattus norvegicus [19]): 53; IC50 [21]: 12 µM
< 30%			< 30%	COC(=O)CCC(=O)N1N=C(c2c(-c3ccccc3)c3cc(Cl)ccc3[nH]c2=O)CC1c1ccc(Br)cc1 (configuration not stated)	inhibition [6]: < 30%; inhibition [7]: < 30%
